Assay results taken from ChEMBL document CHEMBL5625195, “Identification of novel tetrahydroquinoxaline derived phenyl ureas as modulators of the hepatitis B virus nucleocapsid assembly” (Eur J Med Chem, 2023).
Activity calls are given as the source filed them. The rule behind the calls is not given here.

Legend:
Hepatitis B virus [1] = experiment: Antiviral activity against HBV infected in AML12HBV10 cells assessed as change in total viral RNA at 1 uM after 2 days by Northern blot hybridization; type: functional, organism-based; details: time 2.0 day
Summary of the method: (§1)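 AML12HBV10 cells in 24-well plates were kept with or without tetracycline for 24 h. Tet-maintained cells served as the no-pgRNA negative control. Cells were then mock (DMSO) or compound treated for 48 h. Total viral RNA and encapsidated pgRNA were read by Northern blot with rRNA as loading control. Core protein was read by Western blot (C-terminal 14-residue antibody, β-actin control), capsids by native particle gel assay, and replication intermediates by Southern blot.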

Hepatitis B virus [2] = experiment: Antiviral activity against HBV infected in AML12HBV10 cells assessed as change in core protein at 1 uM after 2 days by Northern blot hybridization; type: functional, organism-based; details: time 2.0 day; summary of the method: as §1
Hepatitis B virus [3] = experiment: Antiviral activity against HBV infected in AML12HBV10 cells assessed as change in encapsidated pgRNA at 1 uM after 2 days by Northern blot hybridization; type: functional, organism-based; details: time 2.0 day
Summary of the method: (§2)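 AML12HBV10 cells were induced by tetracycline withdrawal for 24 h, then mock (DMSO) or compound treated for 48 h, with tetracycline-maintained cells as negative control. Encapsidated pgRNA was detected by Northern blot hybridization, using ribosomal RNA as loading control.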

Hepatitis B virus [4] = experiment: Antiviral activity against HBV infected in AML12HBV10 cells assessed as change in capsids at 1 uM after 2 days by Northern blot hybridization; type: functional, organism-based; details: time 2.0 day
Summary of the method: (§3)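 AML12HBV10 cells (mouse hepatocyte line carrying tetracycline-inducible, envelope-deficient HBV genome) in 24-well plates. Tetracycline was removed for 24 h before treatment; tetracycline-maintained cells served as negative control. Cells were mock (DMSO) or compound treated for a further 48 h. Intracellular capsids and core-associated DNA were resolved by native agarose gel particle assay.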

Hepatitis B virus [5] = experiment: Antiviral activity against HBV infected in AML12HBV10 cells assessed as change in capsid associated viral DNA at 1 uM after 2 days by Northern blot hybridization; type: functional, organism-based; details: time 2.0 day; summary of the method: as §3
Hepatitis B virus [6] = experiment: Antiviral activity against HBV infected in AML12HBV10 cells assessed as change in DNA replication intermediates at 1 uM after 2 days by Northern blot hybridization; type: functional, organism-based; details: time 2.0 day; summary of the method: as §1
Hepatitis B virus [7] = experiment: Antiviral activity against HBV infected in AML12HBV10 cells assessed as reduction viral replication incubated for 48 hrs; type: functional, organism-based; details: AML12HBV10, 48 h
Summary of the method: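 AML12HBV10 cells were seeded at 2 x 10^4 per well without tetracycline. After one day, 2-fold serial dilutions (10 μM to 0.08 μM) were applied for 48 h. Lysates were denatured, neutralized and dot-blotted, then hybridized with a 32P-labelled riboprobe specific for HBV minus-strand DNA and read by phosphorimager. EC50 was the concentration reducing HBV DNA by 50%.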

AML12 = experiment: (§4) Cytotoxicity against mouse AML12 cells assessed as reduction in cell viability incubated for 48 hrs by MTT assay; type: toxicity, cell-based; details: aml12, 48 h
Summary of the method: (§5)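 Stable AML12HBV10 hepatocytes (AML12-derived), cultured without tetracycline, were exposed to 2-fold serial dilutions (50 μM to 1.56 μM) for 48 h. Viability was inspected microscopically and quantified by MTT. CC50 was the concentration lowering viability by 50%.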

Hepatitis B virus [8] = experiment: Antiviral activity against HBV infected in AML12HBV10 cells assessed as change in total viral RNA at 1 to 5 uM after 2 days by Northern blot hybridization; type: functional, organism-based; details: dose 1-5 µM, time 2.0 day; summary of the method: as §1
Hepatitis B virus [9] = experiment: Antiviral activity against HBV infected in AML12HBV10 cells assessed as change in core protein at 1 to 5 uM after 2 days by Northern blot hybridization; type: functional, organism-based; details: dose 1-5 µM, time 2.0 day; summary of the method: as §1
Hepatitis B virus [10] = experiment: Antiviral activity against HBV infected in AML12HBV10 cells assessed as decrease in capsid assembly at 1 to 5 uM after 2 days by Northern blot hybridization; type: functional, organism-based; details: dose 1-5 µM, time 2.0 day; summary of the method: as §3
Hepatitis B virus [11] = experiment: Antiviral activity against HBV infected in AML12HBV10 cells assessed as decrease in encapsidated pgRNA at 1 to 5 uM after 2 days by Northern blot hybridization; type: functional, organism-based; details: dose 1-5 µM, time 2.0 day; summary of the method: as §2
Hepatitis B virus [12] = experiment: Antiviral activity against HBV infected in AML12HBV10 cells assessed as decrease in viral DNA replication at 1 to 5 uM after 2 days by Northern blot hybridization; type: functional, organism-based; details: dose 1-5 µM, time 2.0 day; summary of the method: as §1
[13] = as §4; type: toxicity, cell-based; details: AML12 cells; summary of the method: as §5
Hepatitis B virus [14] = experiment: Antiviral activity against HBV infected in HepDES19 cells assessed as reduction viral DNA incubated for 4 days by qPCR analysis; type: functional, organism-based; details: HepDES19, 96 h
Summary of the method: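 HepDES19 (HepG2-derived, tetracycline-inducible HBV) cells in 24-well plates, cultured without tetracycline for 2 days, then mock or serial 2-fold compound dilutions for 4 more days. Cytoplasmic HBV core DNA was extracted and quantified by qPCR. EC50 came from triplicate biological experiments by regression.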

[15] = Cytotoxicity against human HepDES19 cells assessed as reduction in cell viability incubated for 6 days by MTT assay; type: toxicity, cell-based; details: time 6 day
Summary of the method: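 Tetracycline-free HepDES19 cells in 96-well plates were exposed to […] serial dilutions (50 μM to 0.39 μM) for 6 days. Viability was checked by microscopy and measured by MTT. CC50 was the concentration reducing viability by 50%.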

Hepatitis B virus [16] = experiment: Antiviral activity against HBV infected in AML12HBV10 cells assessed as decrease in capsid assembly at 2 uM after 2 days by Northern blot hybridization; type: functional, organism-based; details: time 2.0 day; summary of the method: as §3
Hepatitis B virus [17] = experiment: Antiviral activity against HBV infected in AML12HBV10 cells assessed as accumulation of capsid at 5 uM after 2 days by Northern blot hybridization; type: functional, organism-based; details: time 2.0 day; summary of the method: as §3
Hepatitis B virus [18] = experiment: Antiviral activity against HBV infected in AML12HBV10 cells assessed as reduction in encapsidated pgRNA at 2 uM after 2 days by Northern blot hybridization; type: functional, organism-based; details: time 2.0 day; summary of the method: as §2
Hepatitis B virus [19] = experiment: Antiviral activity against HBV infected in AML12HBV10 cells assessed as reduction in viral DNA replication at 2 uM after 2 days by Northern blot hybridization; type: functional, organism-based; details: time 2.0 day; summary of the method: as §1
Hepatitis B virus [20] = experiment: Antiviral activity against HBV infected in AML12HBV10 cells assessed as reduction in encapsidated pgRNA at 5 uM after 2 days by Northern blot hybridization; type: functional, organism-based; details: time 2.0 day; summary of the method: as §2
Hepatitis B virus [21] = experiment: Antiviral activity against HBV infected in AML12HBV10 cells assessed as reduction in viral DNA replication at 5 uM after 2 days by Northern blot hybridization; type: functional, organism-based; details: time 2.0 day; summary of the method: as §1

Row | Compound | EC50 (Hepatitis B virus [7]) [µM] | CC50 at 48 h [13] [µM] | other results
1 | C=C1[C@H](CO)[C@@H](O)C[C@@H]1n1cnc2c(=O)[nH]c(N)nc21 | – | – | Activity (Hepatitis B virus [1]): inactive; Activity (Hepatitis B virus [2]): inactive; Activity (Hepatitis B virus [3]): inactive; Activity (Hepatitis B virus [4]): inactive; Activity (Hepatitis B virus [5]): Active; Activity (Hepatitis B virus [6]): Active
2 | O=C(Nc1ccc(F)c(Cl)c1)N1CCNc2ccccc21 | 0.51 | – | CC50 (AML12): > 100 µM; Activity (Hepatitis B virus [8]): inactive; Activity (Hepatitis B virus [9]): inactive; Activity (Hepatitis B virus [10]): Active; Activity (Hepatitis B virus [11]): Active; Activity (Hepatitis B virus [12]): Active
3 | N#Cc1cc(NC(=O)N2c3ccccc3NCC2CN2CCC(F)(F)CC2)ccc1F (stereo not drawn) | 0.09 | > 50 | EC50 (Hepatitis B virus [14]): 0.15 µM; CC50 at 144 h [15]: > 50 µM
4 | O=C(Nc1ccc(F)c(Cl)c1)N1CCN(C(=O)Nc2ccc(F)c(Cl)c2)c2ccccc21 | 1.01 | > 12.5 | Activity (Hepatitis B virus [8]): inactive; Activity (Hepatitis B virus [9]): inactive; Activity (Hepatitis B virus [10]): Active; Activity (Hepatitis B virus [11]): Active; Activity (Hepatitis B virus [12]): Active
5 | COC(=O)C1=C(C)NC(c2ncc(F)cc2F)=N[C@H]1c1ccc(F)cc1Cl | – | – | Activity (Hepatitis B virus [16]): Active; Activity (Hepatitis B virus [17]): Active; Activity (Hepatitis B virus [18]): Active; Activity (Hepatitis B virus [19]): Active
6 | O=C(Nc1ccc(F)c(Cl)c1)c1cccc2c1OCCO2 | – | – | EC50 (Hepatitis B virus [14]): 1.02 µM; CC50 at 144 h [15]: > 50 µM
7 | O=C(Nc1ccc(F)c(C(F)F)c1)N1c2ccccc2NCC1CN1CCC(F)(F)CC1 (stereo not drawn) | 0.1 | > 50 | EC50 (Hepatitis B virus [14]): 0.04 µM; CC50 at 144 h [15]: 29.3 µM
8 | O=C(Nc1ccc(F)c(Cl)c1)N1CCN(C(=O)Nc2cc(Cl)c(F)cc2F)c2ccccc21 | 0.39 | > 20 | EC50 (Hepatitis B virus [14]): 0.95 µM; CC50 at 144 h [15]: 16.8 µM
9 | O=S(=O)(Nc1ccc(F)c(Cl)c1)N1CCNc2ccccc21 | > 10 | > 100 | –
10 | O=C(Nc1ccc(F)c(Cl)c1)N1CC2(CCCC2)Nc2ccccc21 | > 10 | > 100 | –
11 | O=C(Nc1ccc(C(O)(C(F)(F)F)C(F)(F)F)cc1)N1CCNc2ccccc21 | > 10 | > 20 | –
12 | NC1CCN(C(=O)Nc2ccc(F)c(Cl)c2)c2ccccc21 (racemic) | > 10 | > 100 | –
13 | CCC(C)NS(=O)(=O)c1ccc(F)c(C(=O)Nc2ccc(F)c(F)c2)c1 (stereo not drawn) | – | – | Activity (Hepatitis B virus [20]): Active; Activity (Hepatitis B virus [21]): Active

Second part, led by results:

Row | EC50 (Hepatitis B virus [7]) [µM] | Compound | CC50 at 48 h [13] [µM] | other results
14 | > 10 | O=C(NCc1ccccc1)N1CCN(C(=O)Nc2ccc(F)c(Cl)c2)c2ccccc21 | > 20 | –
15 | > 10 | O=C(Nc1ccc(F)c(Cl)c1)N1CCN(C(=O)Nc2ccc(F)c(Cl)c2)[C@H]2CCCC[C@H]21 | > 100 | –
16 | > 10 | O=C(Nc1ccc(F)c(Cl)c1)N1CCCCc2ccccc21 | > 100 | –
17 | > 10 | O=C(Nc1ccc(F)c(Cl)c1)N1CCN(CCCCF)c2ccccc21 | > 50 | –
18 | 0.65 | O=C(Nc1cccc(Cl)c1)N1CCN(C(=O)Nc2ccc(F)c(Cl)c2)c2ccccc21 | > 100 | –
19 | 0.27 | Cc1cc(NC(=O)N2c3ccccc3NCC2CN2CCC(F)(F)CC2)ccc1F (stereo not drawn) | > 50 | –
20 | 0.78 | O=C(Nc1ccc(F)c(Cl)c1)N1c2ccccc2NCC1c1ccccc1 (stereo not drawn) | > 50 | –
21 | 0.93 | O=C(Nc1cc(F)c(F)c(Cl)c1)N1CCNc2ccccc21 | > 100 | –
22 | > 10 | CC1(C)CCN(CC2CNc3ccccc3N2C(=O)Nc2ccc(F)c(Cl)c2)CC1 (stereo not drawn) | > 40 | –
23 | 0.77 | O=C(Nc1cc(Cl)ccc1F)N1CCNc2ccccc21 | > 100 | –
24 | 8.07 | O=C(NCc1cccc(Cl)c1)N1CCNc2ccccc21 | > 100 | –
25 | 5.09 | O=C(Nc1ccc(F)c(Cl)c1)N1CC(CN2CCC(F)(F)C2)Nc2ccccc21 (stereo not drawn) | > 100 | –
26 | 0.52 | N#Cc1cc(NC(=O)N2CCNc3ccccc32)ccc1F | > 20 | –
27 | 1.13 | O=C(Nc1cccc(Cl)c1)N1CCNc2ccccc21 | > 100 | –
28 | 0.39 | O=C(Nc1ccc(F)c(F)c1)N1c2ccccc2NCC1CN1CCC(F)(F)CC1 (stereo not drawn) | > 50 | –
29 | 1.11 | O=C(Nc1ccnc(Cl)c1)N1CCN(C(=O)Nc2ccc(F)c(Cl)c2)c2ccccc21 | > 20 | –
30 | 0.24 | Cc1cc(NC(=O)N2CCNc3ccccc32)ccc1F | > 20 | –
31 | 2.03 | O=C(Nc1ccc(F)c(Cl)c1)N1CC(CN2CCOCC2)N(C(=O)Nc2ccc(F)c(Cl)c2)c2ccccc21 (stereo not drawn) | > 100 | –
32 | 7.3 | O=C(Nc1ccc(F)c(Cl)c1)N1c2ccccc2NCC1CN1CCOCC1 (stereo not drawn) | > 40 | –
33 | 4.5 | CC(C)C1CNc2ccccc2N1C(=O)Nc1ccc(F)c(Cl)c1 (stereo not drawn) | > 100 | –
